Columns and labels:
CCRF-CEM [1] = assay: Tested for HIV-1 replication in CEM cells.; assay type: functional, cell-based; conditions: Homo sapiens
In short: (§1)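 CEM T4 lymphocytes, exponentially growing, 5000 cells/well, infected with thawed HIV-1 stock at m.o.i. ~0.1. Compounds dissolved in DMSO, diluted 1:100 in medium, final 1:200. Uninfected drug-treated cells served as toxicity control. Incubation 6 days at 37 °C, 5% CO2. Viability read by XTT formazan absorbance, with microscopic confirmation of protection.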

CCRF-CEM [2] = assay: Effective concentration was evaluated on HIV-1 infected CEM cells.(NR-not reached due to cytotoxicity.); assay type: functional, cell-based, Homo sapiens; in short: as §1
CCRF-CEM [3] = assay: Effective concentration was evaluated on HIV-1 infected CEM cells; assay type: functional, cell-based; conditions: Homo sapiens; in short: as §1
[4] = molecular target: T1, Human immunodeficiency virus type 1 integrase (Human immunodeficiency virus 1, UniProt Q7ZJM1); assay: Inhibitory concentration as 50% inhibition of HIV-1 integrase enzyme at strand transfer stage of DNA integration.
T1 sequence (Q7ZJM1 whole entry): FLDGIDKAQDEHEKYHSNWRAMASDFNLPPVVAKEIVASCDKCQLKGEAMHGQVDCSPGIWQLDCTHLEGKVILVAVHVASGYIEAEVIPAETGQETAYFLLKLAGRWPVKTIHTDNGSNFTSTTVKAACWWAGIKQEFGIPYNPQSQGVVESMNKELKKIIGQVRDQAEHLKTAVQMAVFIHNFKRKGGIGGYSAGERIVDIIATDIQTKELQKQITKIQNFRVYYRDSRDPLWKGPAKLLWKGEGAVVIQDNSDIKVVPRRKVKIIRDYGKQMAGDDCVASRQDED

[5] = molecular target: T1, Human immunodeficiency virus type 1 integrase; assay: Inhibition of HIV-1 integrase enzyme at 3`- processing stage of DNA integration
CCRF-CEM [6] = assay: Effective concentration was evaluated on HIV-1 infected CEM cells. (NR-not reached due to cytotoxicity.); assay type: functional, cell-based; in short: as §1
[7] = molecular target: T1, Human immunodeficiency virus type 1 integrase; assay: Inhibitory concentration was evaluated as 50% inhibition of HIV-1 integrase enzyme at 3`- processing stage of DNA integration in experiment I
[8] = molecular target: T1, Human immunodeficiency virus type 1 integrase; assay: Inhibitory concentration was evaluated as 50% inhibition of HIV-1 integrase enzyme at 3`- processing stage of DNA integration in experiment II
CCRF-CEM [9] = assay: Effective concentration was evaluated on HIV-1 infected CEM cells.; assay type: functional, cell-based; conditions: Homo sapiens; in short: as §1
[10] = molecular target: T1, Human immunodeficiency virus type 1 integrase; assay: Inhibitory concentration was evaluated as 50% inhibition of HIV-1 integrase enzyme at strand transfer stage of DNA integration in experiment II
In short: (§2)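 Purified recombinant HIV-1 integrase (200 nM final) preincubated with inhibitor for 30 min at 30 °C in MOPS/HEPES pH 7.2–7.5 buffer containing 7.5 mM MnCl2 and 10% DMSO. 20 nM 5'-32P-labeled 21-mer duplex oligonucleotide (AE117/AE118) added, then 1 h more. Strand transfer products resolved on denaturing 20% polyacrylamide/urea gels and quantified by phosphorimaging. % inhibition plotted against drug concentration to read IC50.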

[11] = molecular target: T1, Human immunodeficiency virus type 1 integrase; assay: Inhibitory concentration was evaluated as 50% inhibition of HIV-1 integrase enzyme at strand transfer stage of DNA integration in experiment I; in short: as §2

Compound	IC50 (CCRF-CEM [1])	IC50 [4]	IC50 [5]	EC50 (CCRF-CEM [6])	further results
O=C(NNC(=O)c1ccccc1O)c1ccccc1O	0.1 µM	–	–	–	EC50 (CCRF-CEM [2]): Not reached
Nc1ccccc1C(=O)NNC(=O)c1ccccc1N	> 200 µM	> 100 µM	> 100 µM	–	EC50 (CCRF-CEM [3]): > 200 µM
O=C(NNC(=O)c1cccc2ccccc12)c1ccccc1F	–	> 100 µM	> 100 µM	–	–
CC1=NN(C(=O)c2ccccc2O)C(=O)/C1=C/c1ccc(O)cc1	0.059 µM	0.9 µM	0.6 µM	Not reached	–
O=C(NNC(=O)c1cccc2ccccc12)c1ccccc1Br	–	> 100 µM	> 100 µM	–	–
COc1cc(/C=C2/C(=O)N(C(=O)c3ccccc3O)N=C2C)ccc1O	–	0.6 µM	0.8 µM	Not reached	–
O=C(NN1C(=O)C(Cl)C1c1ccccc1O)c1ccccc1O (stereo not drawn)	8.2 µM	264 µM	300 µM	Not reached	–
O=C(NNC(=O)c1ccc(Cl)c(Cl)c1)c1ccccc1	–	> 100 µM	> 100 µM	–	–
CC1=NN(C(=O)c2ccccc2O)C(=O)/C1=C/c1cccc(O)c1	–	7.4 µM	0.9 µM	Not reached	–
O=C(NNC(=O)c1ccc(Br)cc1)c1ccc(Br)cc1	–	> 100 µM	> 100 µM	–	–
CC1=NN(C(=O)c2ccccc2O)C(=O)/C1=C/c1ccco1	0.6 µM	2 µM	2.7 µM	Not reached	–
O=C(NNC(=O)c1ccccc1F)c1ccc2ccccc2c1	–	> 100 µM	> 100 µM	–	–
O=C(NN1C(=O)C(Cl)C1c1ccccc1Cl)c1ccccc1O (stereo not drawn)	> 14.8 µM	94 µM	–	Not reached	IC50 [7]: 241 µM; IC50 [8]: 248 µM
O=C(NNC(=O)c1ccccc1F)c1ccccc1F	–	> 100 µM	> 100 µM	–	–
O=C(NN1C(=O)C(Cl)C1c1c(O)ccc2ccccc12)c1ccccc1O (stereo not drawn)	–	222 µM	127 µM	–	–
COc1cc(C(=O)NNC(=O)c2ccc(Cl)cc2)cc(OC)c1OC	–	> 100 µM	> 100 µM	–	–
CC1=NN(C(=O)c2ccc(Cl)cc2)C(=O)/C1=C/c1ccc(O)cc1	> 15 µM	> 293 µM	> 293 µM	–	EC50 (CCRF-CEM [9]): > 15 µM
CC1=NN(C(=O)c2ccccc2O)C(=O)/C1=C/c1cccc([N+](=O)[O-])c1	0.098 µM	2.6 µM	1.4 µM	Not reached	–
CC1=NN(C(=O)c2ccccc2O)C(=O)/C1=C/c1ccccc1O	0.062 µM	2.8 µM	–	Not reached	–
COc1ccc(/C=C2/C(=O)N(C(=O)c3ccccc3O)N=C2C)cc1OC	0.15 µM	–	–	Not reached	–
O=C(NN1C(=O)C(Cl)C1c1cccc(O)c1)c1ccccc1O (stereo not drawn)	> 15 µM	–	–	Not reached	IC50 [7]: 180 µM; IC50 [10]: 99 µM; IC50 [11]: 236 µM; IC50 [8]: 225 µM
CC1=NN(C(=O)c2ccccc2O)C(=O)/C1=C/c1ccc([N+](=O)[O-])cc1	0.091 µM	0.6 µM	0.8 µM	Not reached	–
O=C(NNC(=O)c1ccc(Cl)cc1Cl)c1ccc2ccccc2c1	–	> 100 µM	> 100 µM	–	–

Compound	IC50 (CCRF-CEM [1])	IC50 [4]	IC50 [5]	EC50 (CCRF-CEM [6])	further results
CCOc1ccccc1C(=O)NNC(=O)c1ccccc1OCC	–	> 100 µM	> 100 µM	–	–
O=C(NN1C(=O)C(Cl)C1c1ccc(O)cc1)c1ccccc1O (stereo not drawn)	10.3 µM	285 µM	> 300 µM	Not reached	–
O=C(NN1C(=O)C(Cl)C1c1ccc([N+](=O)[O-])cc1)c1ccccc1O (stereo not drawn)	> 10 µM	–	–	Not reached	IC50 [7]: 192 µM; IC50 [10]: 83 µM; IC50 [11]: 155 µM; IC50 [8]: 168 µM
COc1cc(C2C(Cl)C(=O)N2NC(=O)c2ccccc2O)cc(OC)c1OC (stereo not drawn)	4.4 µM	73.7 µM	–	Not reached	IC50 [7]: 68.8 µM; IC50 [8]: 75.7 µM
COc1cc(C2C(Cl)C(=O)N2NC(=O)c2ccccc2O)ccc1O (stereo not drawn)	> 27.5 µM	262 µM	> 275 µM	Not reached	–
COc1cc(/C=C2/C(=O)N(C(=O)c3ccc(Cl)cc3)N=C2C)cc(OC)c1OC	> 17 µM	> 240 µM	> 240 µM	–	EC50 (CCRF-CEM [9]): > 17 µM
COc1cc(C(=O)NNC(=O)c2ccc(Cl)c(Cl)c2)cc(OC)c1OC	–	> 100 µM	> 100 µM	–	–
CC1=NN(C(=O)c2ccc(Cl)cc2)C(=O)/C1=C/c1ccccc1O	> 21 µM	> 293 µM	> 293 µM	–	EC50 (CCRF-CEM [9]): > 21 µM
O=C(O)c1ccccc1C(=O)NNC(=O)c1ccccc1C(=O)O	–	> 100 µM	> 100 µM	–	–
O=C(NNC(=O)c1ccc2ccccc2c1)c1ccc(Cl)c(Cl)c1	–	> 100 µM	> 100 µM	–	–
CC1=NN(C(=O)c2ccc(Cl)cc2)C(=O)/C1=C/c1ccc(Cl)cc1	> 10 µM	> 280 µM	> 280 µM	–	EC50 (CCRF-CEM [9]): > 10 µM
CC1=NN(C(=O)c2ccc(Cl)cc2)C(=O)/C1=C/c1cccc(O)c1	> 8 µM	> 293 µM	> 293 µM	–	EC50 (CCRF-CEM [9]): > 8 µM
COc1ccc(C2C(Cl)C(=O)N2NC(=O)c2ccccc2O)cc1OC (stereo not drawn)	> 50 µM	106 µM	–	Not reached	IC50 [7]: 125 µM; IC50 [8]: 109 µM
O=C(NNC(=O)c1ccc(Cl)c(Cl)c1)c1ccc(Cl)c(Cl)c1	–	> 100 µM	> 100 µM	–	–
O=C(NN1C(=O)C(Cl)C1c1cccc(Cl)c1)c1ccccc1O (stereo not drawn)	> 74 µM	125 µM	–	Not reached	IC50 [7]: 155 µM; IC50 [8]: 202 µM
COc1ccc(C2C(Cl)C(=O)N2NC(=O)c2ccccc2O)cc1 (stereo not drawn)	> 144 µM	167 µM	288 µM	–	–
COc1ccc(/C=C2/C(=O)N(C(=O)c3ccc(Cl)cc3)N=C2C)cc1OC	> 35 µM	> 260 µM	> 260 µM	–	EC50 (CCRF-CEM [9]): > 35 µM
COc1cc(/C=C2/C(=O)N(C(=O)c3ccccc3O)N=C2C)cc(OC)c1OC	0.24 µM	2 µM	2 µM	Not reached	–
CC1=NN(C(=O)c2ccc(Cl)cc2)C(=O)/C1=C/c1cccc([N+](=O)[O-])c1	> 20 µM	> 270 µM	> 270 µM	–	EC50 (CCRF-CEM [3]): > 20 µM
O=C(NNC(=O)c1cccc2ccccc12)c1ccc(Cl)c(Cl)c1	–	> 100 µM	> 100 µM	–	–
O=C(NNC(=O)c1ccccc1Br)c1ccccc1Br	–	> 100 µM	> 100 µM	–	–
COc1ccc(/C=C2/C(=O)N(C(=O)c3ccccc3O)N=C2C)cc1	0.053 µM	0.6 µM	0.9 µM	Not reached	–

Source: ChEMBL document CHEMBL1131060, “Salicylhydrazine-containing inhibitors of HIV-1 integrase: implication for a selective chelation in the integrase active site” (J Med Chem, 1998)
